Variants at the floor of the assay were thinned out. Some results are limits rather than exact numbers.

The chains are these.
B1: tRNA (parent)
chain: CUCUCGGUAGCCAAGUUGGUUUAAGGCGCAAGACUUUAAUUUAUCACUACGAAAUCUUGAGAUCGGGCGUUCGACUCGCCCCCGGGAGAUUUUUUCCUCGAGCAA

Variants of B1 are the subject of this data set. As to the kind of experiment: nonsense suppression (GFP-seq) (ratio to wild type); higher = more function; SUP4oc tRNA, yeast GFP reporter sort-seq. Put shortly: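 Raffinose/galactose medium with 80 mg/L adenine was used to grow yeast carrying genome-integrated tRNA variants (~3% random-mutation library), RFP, and a galactose-driven GFP ochre reporter. Cells went into GFP/RFP bins, which were Illumina-sequenced, and variants with ≥100 reads and ≥30 cells were scored. Nonsense suppression (GFPSEQ) is the per-bin median GFP/RFP weighted by estimated cell share and expressed relative to the unmutated parent tRNA.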
C3U A31G: the nonsense suppression was determined as 0.0805.
Then C3U A31U, with at most 0.026.
As to C3U A33U, the nonsense suppression came to 0.027.
On to U4A C11U C34U, for which the nonsense suppression was at most 0.026.
For the variant C3A U70G, the nonsense suppression was at most 0.026.
Then U2G C11U U55G A60U C82G G86C G88U, with at most 0.026.
U4C G59A: the nonsense suppression is at most 0.026.
As to U4C C11U, the nonsense suppression worked out at 0.109.
Regarding U4C, the nonsense suppression stood at 0.585.
In the case of U4A, the nonsense suppression was determined as 0.693.
Then U4G, with 1.16.
Consider U4A G19U, for which the nonsense suppression was at most 0.026.
Consider C3U U21G G85C, for which the nonsense suppression was 0.417.
Then U4G A14U G26A, with at most 0.026.
For the variant U4A A24U, the nonsense suppression worked out at 0.0458.
Then U4A C11A A14U, with at most 0.026.
Then C3U A13U C34G, with at most 0.026.
Consider U4C A60C, for which the nonsense suppression worked out at 1.04.
On to U4C U21C G67A, for which the nonsense suppression is 0.0868.
Then U4C A31U U57G G88U, with at most 0.026; and U4C A13U G78A, with 0.424.
Regarding U4A G7U U76A, the nonsense suppression was at most 0.026.
Consider U2G G32C, for which the nonsense suppression is at most 0.026.
Then C3U G26C G28A, with at most 0.026.
Turning to C3G C11A C81G, the nonsense suppression was at most 0.026.
Consider C3A U22C G26U C80A, for which the nonsense suppression was at most 0.026.
In the case of U4C A31U, the nonsense suppression came to 1.04.
In the case of C3U G10A, the nonsense suppression stood at 0.0262.
For the variant U2G G28U U35C, the nonsense suppression was at most 0.026.
Then U4A A23G, with 0.288.
As to U4C G26U C34G U35A C82A, the nonsense suppression is at most 0.026.
As for C3U U57C G69A G73A G85A, the nonsense suppression is at most 0.026.
Turning to C3G U20G G69A U70C, the nonsense suppression is at most 0.026.
Regarding U4G A54U, the nonsense suppression turned out to be 0.469.
For the variant U4C G85A, the nonsense suppression is 0.625.
Turning to U4C A23U A54G G59U G67C, the nonsense suppression is at most 0.026.
Then U4C G61U C79G A89G, with at most 0.026; and C3U G85A, with 0.528.
Then C3A G28U G65C, with at most 0.026; and U4A C5G G59A, with at most 0.026; and C3A C29A A54U, with at most 0.026.
For the variant U4C C12U, the nonsense suppression came to 0.745.
For U4C A62U, the nonsense suppression is 0.272.
Then U4C G15A U21A, with 0.214; and U4A U20A, with 0.072.
On to U4C U22A G86A, for which the nonsense suppression came to 0.552.
As to U4C U35C G69C, the nonsense suppression was at most 0.026.
Turning to U4C U57A, the nonsense suppression came to 0.609.
Then U4C U57G, with 0.0337.
On to C3A C34A U58A, for which the nonsense suppression was at most 0.026.
As for U4C C12G C64G G66C, the nonsense suppression is at most 0.026.
On to U2G C3U C27G G66A U70C, for which the nonsense suppression was at most 0.026.
Then U4C A13C, with 1.05; and U4C A13G, with 0.774; and U4C A13U, with 1.12.
Turning to C3U A89C, the nonsense suppression worked out at 0.0874.
C3G A14U G18U: the nonsense suppression was at most 0.026.
Consider U4G A74G, for which the nonsense suppression was found to be 0.0287.
As for U4G C72G, the nonsense suppression is 0.0909.
For the variant U4A A30G, the nonsense suppression came out at 0.0267.
Then U4C U71C, with at most 0.026.
As to C3U U4C A9C, the nonsense suppression is 1.11.
With U4G C77A, the nonsense suppression was found to be 0.0479.
Regarding U4G C77U, the nonsense suppression was 0.0723.
Consider C3U A60U, for which the nonsense suppression was found to be 0.55.
Consider U4C C29A, for which the nonsense suppression turned out to be 1.11.
Then U4C C29U, with 1.03; and C3G U16G G66A, with at most 0.026; and C3A A23G G25U C72A, with at most 0.026.
As for U2G A23U, the nonsense suppression was at most 0.026.
With U4C C34G, the nonsense suppression is 0.0649.
Consider U4C C34A, for which the nonsense suppression is 0.0274.
Turning to C3A U35G, the nonsense suppression is at most 0.026.
With C3A U35A, the nonsense suppression was at most 0.026.
As to C3A U35C, the nonsense suppression is at most 0.026.
Then U4G A9C, with 0.0511; and C3U C81U, with 0.0941.
As for C3U A54C, the nonsense suppression is 0.079.
Then C3U A30G C34U, with at most 0.026.
Then C3G C29G A54U, with at most 0.026; and C3U U16G, with 0.22; and C3U U16A, with 0.16.
With C3A C29G A60C C81G, the nonsense suppression is at most 0.026.
For the variant U4C C83U, the nonsense suppression is 1.17.
With U4G C12G, the nonsense suppression stood at 0.0311.
Then U4A A13C C83U G84C, with at most 0.026; and U4A U16A, with 0.215.
As to U4A U16G, the nonsense suppression was determined as 0.247.
Then C3U U17A, with 0.194; and U2G A87U, with 0.655.
U4C G6U G28A: the nonsense suppression is 0.427.
Then C3U A9G, with 0.195; and C3U C34U, with at most 0.026.
Take U4C A13G C83U: the nonsense suppression turned out to be 0.334.
U4C A13G C29U: the nonsense suppression was found to be 0.221.
For the variant C3U G7A U17G, the nonsense suppression was at most 0.026.
For the variant U2G G19U A31U C83A G84A, the nonsense suppression is at most 0.026.
For the variant U4C C68U U76C, the nonsense suppression stood at 1.13.
Then C3A U4C, with 0.191; and U2G U16G U22G A23U, with at most 0.026.
Then C3A U20A G28A, with at most 0.026.
As for C3U U8G U58G C80A C82G G86C, the nonsense suppression was at most 0.026.
Then U4C U35G G61A G78A C83A G86C, with at most 0.026; and C3U C27G, with 0.0543.
Turning to U4C A14G G61A U71A, the nonsense suppression is at most 0.026.
In the case of U4C G25A, the nonsense suppression stood at 0.162.
Then U4C G25C, with 0.723; and U4A U17G G69A G78U, with at most 0.026; and C3G G84U, with at most 0.026.
As to U2G C12A, the nonsense suppression is at most 0.026.
For the variant U4G C68G, the nonsense suppression worked out at 0.0622.
Regarding C3G A24C A31C, the nonsense suppression was at most 0.026.
Then U4A C11U, with 0.0306.
Take U4A U21G C79U: the nonsense suppression is at most 0.026.
U4C U8A: the nonsense suppression came to 0.0441.
In the case of U4A A14U, the nonsense suppression was 0.0276.
Then U4A A14G, with 0.0942.
With U2G G6C G18A G67C G86A A87U, the nonsense suppression is at most 0.026.
Then U2G G6C G18A G67C G86A A87G, with at most 0.026; and C3A A23C G26A U58A G78C, with at most 0.026; and C3U G73A, with 0.0656.
In the case of C3A U4A A62G, the nonsense suppression was at most 0.026.
In the case of U4A C79U, the nonsense suppression amounted to 0.0353.
Then U4G A31U, with 0.0387.
As for U4G A31G, the nonsense suppression was 0.0398.
Regarding C3A C5G U57C U70A C80A, the nonsense suppression is at most 0.026.
As for C3A C72A, the nonsense suppression is at most 0.026.
Take C3G A13U: the nonsense suppression is 0.0541.
Regarding C3U G78A, the nonsense suppression came out at 0.0608.
Regarding U2G U8A C12A A30G G59U G88C, the nonsense suppression is at most 0.026.
For U4C A9G A13G U76C, the nonsense suppression turned out to be 0.202.
In the case of U2G C11A A74C G84C, the nonsense suppression was at most 0.026.
For the variant C3A U58G U76A, the nonsense suppression was at most 0.026.
Consider U4C G61C, for which the nonsense suppression is 0.86.
In the case of U4C G61A, the nonsense suppression is 1.25.
Consider U4C G61U, for which the nonsense suppression was determined as 1.02.
On to C3A G18C G86A, for which the nonsense suppression is at most 0.026.
C3U C77G: the nonsense suppression was 0.0323.
For C3A C29U A87G, the nonsense suppression is at most 0.026.
In the case of U4A C5A, the nonsense suppression came out at 0.0374.
Then C3G U8G U21C C34U, with at most 0.026; and U4A A31U, with 0.0312; and U2G G78U, with 0.0774.
In the case of U2G A13U, the nonsense suppression was found to be 0.0638.
For C3U A24C, the nonsense suppression was 0.0575.
Take C3U U22C: the nonsense suppression was determined as 0.304.
Then C3U U22A, with 0.169; and C3A G6A U71G, with at most 0.026; and U4C A24U, with 0.84.
For the variant U4C A24G, the nonsense suppression came out at 0.31.
Then U4C A24C, with 1.06.
With U2G G10C G15U C29U A31U, the nonsense suppression was at most 0.026.
Regarding U4A U76A, the nonsense suppression was found to be 0.0437.
C3G G7C U55A: the nonsense suppression was at most 0.026.
On to U4A A13C U70C C82U, for which the nonsense suppression was at most 0.026.
Regarding U4G A13U, the nonsense suppression was found to be 0.191.
Take U4A U20C C83A: the nonsense suppression is at most 0.026.
On to C3U U4C C5G G7U U8A A9G G10C C12A U17A U57A, for which the nonsense suppression is at most 0.026.
For the variant C3A G66C, the nonsense suppression is at most 0.026.
Consider U4A A9U, for which the nonsense suppression turned out to be 0.2.
On to U4C G78A, for which the nonsense suppression was found to be 0.978.
As for U4C G78C, the nonsense suppression stood at 1.06.
Take U4C G78U: the nonsense suppression amounted to 1.12.
Then U4A A60U, with 0.52.
For the variant C3U U35G G61A, the nonsense suppression is at most 0.026.
With C3G C56G, the nonsense suppression was at most 0.026.
For U4G A60C G85A, the nonsense suppression was at most 0.026.

The values are drawn from the RNAGym collection of RNA variant scans (doi:10.1101/gad.245936.114).
